The test system of data set [1] is Gerbillinae. Nature of the data set: Inhibition of GR-73632-induced foot tapping in iv dosed gerbils after 24 hrs. Type of data set: functional. The conditions noted are these: Gerbillinae, iv, 24 h; read-out: ID50 (the source's name).
A short description of data set [2]: Volume of distribution in dog. Type of data set: ADME, organism-based, Canis lupus familiaris. The settings on record: in vivo.
The test system of data set [3] is Rhesus monkey. Nature of the data set: Receptor occupancy at NK1 receptor in iv dosed rhesus monkey brain after 4 hrs. Format: functional, Macaca mulatta. The method in brief:
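Rhesus macaques received a 4-h iv infusion. Brain NK1 receptor occupancy was measured by PET and related to plasma steady-state concentration to estimate 50% and 90% occupancy levels.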

Data set [4] in a line: Oral bioavailability in rat. Type of data set: ADME, organism-based. The settings on record: in vivo.
Data set [5] concerns Gerbillinae. Put plainly: Inhibition of GR-73632-induced foot tapping in orally dosed gerbils after 1 hr. The settings on record: po, read-out: ID50 (the source's name).
Data set [6] relates to Cavia porcellus. Put plainly: Inhibition of separation-induced vocalizations in po dosed guinea pig after 4 hrs. Type of data set: functional. The conditions noted are these: read-out: ID50 (the source's name). The method in brief: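 Guinea pig pups were dosed orally, and separation-induced vocalizations were measured 4 h later. ID50 is given in mg/kg.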
Data set [7] can be described thus: Half life in dog. Format: ADME, organism-based, Canis lupus familiaris. The settings on record: in vivo.
Data set [8] is described as follows: Oral bioavailability in dog. Type of data set: ADME, organism-based, Canis lupus familiaris. The settings on record: in vivo.
The nature of data set [9]: Plasma clearance in rat. Type of data set: ADME, organism-based.
Data set [10] relates to Gerbillinae. Put plainly: Inhibition of GR-73632-induced foot tapping in gerbils at 3 mg/kg, iv after 24 hrs. Type of data set: functional. The conditions noted are these: Gerbillinae, iv, 24 h.
Data set [11] relates to Gerbillinae. Put plainly: Inhibition of GR-73632-induced foot tapping in orally dosed gerbils after 4 hrs. The settings on record: po, read-out: ID50 (the source's name).
Data set [12] in a line: Half life in rat. Format: ADME, organism-based. The settings on record: in vivo.
The nature of data set [13]: Plasma clearance in rhesus monkey. Format: ADME, organism-based, Macaca mulatta.
Data set [14] concerns the target T1, Substance-K receptor (Homo sapiens, UniProt P21452).
T1 sequence (P21452 whole entry): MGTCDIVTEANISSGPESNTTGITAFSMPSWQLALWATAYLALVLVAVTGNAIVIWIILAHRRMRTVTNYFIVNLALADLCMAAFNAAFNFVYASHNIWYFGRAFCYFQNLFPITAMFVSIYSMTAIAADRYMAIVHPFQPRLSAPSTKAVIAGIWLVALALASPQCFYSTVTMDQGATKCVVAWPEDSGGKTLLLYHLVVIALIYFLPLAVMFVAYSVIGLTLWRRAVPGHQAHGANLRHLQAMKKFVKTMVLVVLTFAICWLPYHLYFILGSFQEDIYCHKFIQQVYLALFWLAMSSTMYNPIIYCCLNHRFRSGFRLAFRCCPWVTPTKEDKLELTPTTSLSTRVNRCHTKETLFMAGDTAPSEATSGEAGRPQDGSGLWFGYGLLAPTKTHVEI
Nature of the data set: Binding affinity to NK2 receptor.

Data set [15] has as its system Gerbillinae. Nature of the data set: Inhibition of GR-73632-induced foot tapping in gerbils at 1 mg/kg, iv. Type of data set: functional.
Data set [16] can be described thus: Oral bioavailability in rhesus monkey. Type of data set: ADME, organism-based, Macaca mulatta. The conditions noted are these: in vivo.
The target of data set [17] is T2, Neuromedin-K receptor (Homo sapiens, UniProt P29371).
T2 sequence (P29371 whole entry): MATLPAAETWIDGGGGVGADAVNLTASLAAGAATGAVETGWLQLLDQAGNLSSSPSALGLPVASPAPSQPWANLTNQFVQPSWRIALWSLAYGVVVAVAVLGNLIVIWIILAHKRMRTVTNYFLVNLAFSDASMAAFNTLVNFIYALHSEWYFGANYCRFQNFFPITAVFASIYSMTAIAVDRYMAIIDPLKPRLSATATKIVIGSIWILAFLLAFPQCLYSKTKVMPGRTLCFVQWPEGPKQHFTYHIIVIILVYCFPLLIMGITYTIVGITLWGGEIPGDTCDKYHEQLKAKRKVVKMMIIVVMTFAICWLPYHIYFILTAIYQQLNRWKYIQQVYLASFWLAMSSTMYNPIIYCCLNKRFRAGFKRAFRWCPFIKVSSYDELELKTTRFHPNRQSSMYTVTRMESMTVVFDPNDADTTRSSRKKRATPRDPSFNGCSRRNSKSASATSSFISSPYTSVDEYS
Put plainly: Binding affinity to NK3 receptor.

Data set [18] is described as follows: Volume of distribution in rhesus monkey. Type of data set: ADME, organism-based, Macaca mulatta. The conditions noted are these: in vivo.
In data set [19] the test system is Gerbillinae. Nature of the data set: Inhibition of GR-73632-induced foot tapping in iv dosed gerbils. Format: functional. The conditions noted are these: Gerbillinae, iv; read-out: ID50 (the source's name).
Data set [20] in a line: Plasma clearance in dog. Type of data set: ADME, organism-based, Canis lupus familiaris.
Data set [21] can be described thus: Volume of distribution in rat. The settings on record: in vivo. Format: ADME, organism-based.
Data set [22] in a line: Half life in rhesus monkey. Format: ADME, organism-based, Macaca mulatta. The settings on record: in vivo.
For data set [23], the target named is Substance-P receptor (Homo sapiens, UniProt P25103). Nature of the data set: Displacement of [125I]-SP from human NK1 receptor expressed in CHO cells. A general note: Displacement assays read how much labelled ligand stays bound in the presence of the test substance.

The record followed here is ChEMBL document CHEMBL1139768, “The discovery of potent, selective, and orally bioavailable hNK1 antagonists derived from pyrrolidine” (Bioorg Med Chem Lett, 2007).

The structures appear in SMILES notation.

Sequence of Substance-P receptor (P25103 whole entry): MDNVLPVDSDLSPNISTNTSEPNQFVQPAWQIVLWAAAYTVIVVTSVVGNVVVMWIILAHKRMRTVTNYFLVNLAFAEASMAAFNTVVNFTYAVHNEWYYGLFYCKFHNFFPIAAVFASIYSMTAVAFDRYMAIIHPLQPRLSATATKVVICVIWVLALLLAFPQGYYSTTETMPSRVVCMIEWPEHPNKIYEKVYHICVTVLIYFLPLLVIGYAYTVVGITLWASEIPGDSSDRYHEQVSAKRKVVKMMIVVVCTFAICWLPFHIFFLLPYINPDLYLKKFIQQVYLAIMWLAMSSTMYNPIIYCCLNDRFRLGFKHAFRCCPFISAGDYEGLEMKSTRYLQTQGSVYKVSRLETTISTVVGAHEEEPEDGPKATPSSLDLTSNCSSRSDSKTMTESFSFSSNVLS

As to `C[C@@H](O[C@@H]1CN(C2=CC(=O)CC2)C[C@H]1c1ccc(F)cc1)c1cc(C(F)(F)F)cc(C(F)(F)F)c1`, the ED50 was found to be 0.045 mg/kg in data set [1]; 0.9 mg/kg in data set [5]; 0.17 mg/kg in data set [6]; 0.25 mg/kg in [11]; 0.1 mg/kg in data set [19]. Moreover, the Vd (in general, a proportionality between amount in the body and measured concentration, not a real space) in [2] was determined as 1.6 L/kg; in data set [18], 2.3 L/kg; in data set [21] it was 6.2 L/kg. In data set [3], this compound had an Occ50 of 33 ng/mL. The compound further had an Occ90 in data set [3] of 300 ng/mL. The values for the bioavailability in [4], in data set [8] and in [16] were 100%, 100% and 68%, respectively. Further, the values for the half-life in [7], in data set [12] and in data set [22] were 1200 min, 216 min and 342 min, respectively. The values for the clearance in [9], in [13] and in data set [20] were 19.6 mL/min/kg, 4.5 mL/min/kg and 1 mL/min/kg, respectively. Further, at 3 mg/kg the inhibition in vivo in data set [10] was 100%. Moreover, the IC50 (commonly the concentration that gives 50% inhibition) is 1730 nM in data set [14], greater than 3 µM in [17] and 0.11 nM in data set [23]. 1 mg/kg produced 100% inhibition in vivo in [15].
